The values that follow come from the RNAGym collection of RNA variant scans (doi:10.1002/anie.201605470).

First the molecules themselves.
B1: Osa-1-4 twister ribozyme (parent)
chain: CCGCCUAACACUGCCAAUGCCGGUCCCAAGCCCGGAUAAAAGUGGAGGGGGCGG

In this series the parent is B1. The experiment in a line: self-cleavage, relative activity (ratio to wild type); higher = more cleavage; co-transcriptional. The procedure, abridged:
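The 48 positions downstream of the cleavage site in a DNA template for a 54-nucleotide Oryza sativa twister ribozyme carried 97 % wild-type base and 1 % of each other base. After in vitro transcription (2 h, 37 °C) with co-transcriptional self-cleavage, the RNA was reverse-transcribed with a template-switching oligonucleotide, PCR-amplified and deep-sequenced. Relative activity is the fraction cleaved, judged by reads with or without upstream sequence and normalised to wild type.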
As to CCGCCUAACACUGGAAAUGCCGGUCCCAAGCCCGGAUAAAAGUGGAGGGGGCGG, the self-cleavage came to 0.06.
Under CCGCCUAACACUGGUAAUGCCGGUCCCAAGCCCGGAUAAAAGUGGAGGGGGCGG stands 0.06.
In the case of CCGCCUAACACUGGGAAUGCCGGUCCCAAGCCCGGAUAAAAGUGGAGGGGGCGG it was 0.22; in that of CCGCCUAACACUGACAAUGCCGGUCCCAAGACCGGAUAAAAGUGGAGGGGGCGG, 0.03.
Under CCGCCUAACACUGACAAUGCCGGUCCCAAGUCCGGAUAAAAGUGGAGGGGGCGG stands 0.04; under CCGCCUAACACUGACAAUGCCGGUCCCAAGGCCGGAUAAAAGUGGAGGGGGCGG, 0.02.
Take CCGCCUAACACUGACAAUGCCGCUCCCAAGCCCGGAUAAAAGUGGAGGGGGCGG: the self-cleavage was 0.02.
Under CCGCCUAACACUGACAAUGCCGUUCCCAAGCCCGGAUAAAAGUGGAGGGGGCGG stands 0.02; under CCGCCUAACACUGACAAUGCCGAUCCCAAGCCCGGAUAAAAGUGGAGGGGGCGG, 0.05; under CCGCCUAACACUGACAAUGCCGGUUCCAAGCCCGGAUAAAAGUGGAGGGGGCGG, 0.07.
Under CCGCCUAACACUGACAAUGCCGGUGCCAAGCCCGGAUAAAAGUGGAGGGGGCGG stands 0.02; under CCGCCUAACACUGACAAUGCCGGUACCAAGCCCGGAUAAAAGUGGAGGGGGCGG, 0.05.
In the case of CCGCCUAACACUGACAAUGCCGGUCCCAAGCCCGGAUAAAAGUGAAGGGGGCGG it was 0.04; in that of CCGCCUAACACUGACAAUGCCGGUCCCAAGCCCGGAUAAAAGUGUAGGGGGCGG, 0.03.
In the case of CCGCCUAACACUGACAAUGCCGGUCCCAAGCCCGGAUAAAAGUGCAGGGGGCGG, the self-cleavage stood at 0.01.
As for CCGCCUAACACGGACAAUGCCGGUCCCAAGCCCGGAUAAAAGUGGAGGGGGCGG, the self-cleavage is 0.06.
Under CCGCCUAACACCGACAAUGCCGGUCCCAAGCCCGGAUAAAAGUGGAGGGGGCGG stands 0.05.
Under CCGCCUAACACAGACAAUGCCGGUCCCAAGCCCGGAUAAAAGUGGAGGGGGCGG stands 0.08; under CCGCCUAACACUGACAAUUCCGGUCCCAAGCCCGGAUAAAAGUGGAGGGGGCGG, 0.07; under CCGCCUAACACUGACAAUACCGGUCCCAAGCCCGGAUAAAAGUGGAGGGGGCGG, 0.1.
In the case of CCGCCUAACACUGACAAUCCCGGUCCCAAGCCCGGAUAAAAGUGGAGGGGGCGG it was 0.04.
CCGCCUAACACUAACAAUGCCGGUCCCAAGCCCGGAUAAAAGUGGAGGGGGCGG: the self-cleavage was found to be 0.03.
In the case of CCGCCUAACACUCACAAUGCCGGUCCCAAGCCCGGAUAAAAGUGGAGGGGGCGG it was 0.02.
In the case of CCGCCUAACACUUACAAUGCCGGUCCCAAGCCCGGAUAAAAGUGGAGGGGGCGG it was 0.02; in that of CCGCCUAACACUGACAAUGCCGGUCCCAAGCCCGGAUAAAAGAGGAGGGGGCGG, 0.06.
Under CCGCCUAACACUGACAAUGCCGGUCCCAAGCCCGGAUAAAAGCGGAGGGGGCGG stands 0.06.
Take CCGCCUAACACUGACAAUGCCGGUCCCAAGCCCGGAUAAAAGGGGAGGGGGCGG: the self-cleavage was 0.07.
In the case of CCGCCUAACACUGACAAUGCCGGUCCCAAGCCCGGAUAAAAGUGGAGGGGGCGU it was 0.22; in that of CCGCCUAACACUGACAAUGCCGGUCCCAAGCCCGGAUAAAAGUGGAGGGGGCGA, 0.1.
In the case of CCGCCUAACACUGACAAUGCCGGUCCCAAGCCCGGAUAAAAGUGGAGGGGGCGC it was 0.06; in that of CCGCCUAACACUGACAAUGCCGGUCGCAAGCCCGGAUAAAAGUGGAGGGGGCGG, 0.02.
Under CCGCCUAACACUGACAAUGCCGGUCUCAAGCCCGGAUAAAAGUGGAGGGGGCGG stands 0.05; under CCGCCUAACACUGACAAUGCCGGUCACAAGCCCGGAUAAAAGUGGAGGGGGCGG, 0.05.
Take CCGCCUAACACUGACAAUGCCGGUCCCAAGCCCGGAUAAAAGUGGAGGGGUCGG: the self-cleavage stood at 0.04.
In the case of CCGCCUAACACUGACAAUGCCGGUCCCAAGCCCGGAUAAAAGUGGAGGGGACGG, the self-cleavage was 0.06.
In the case of CCGCCUAACACUGACAAUGCCGGUCCCAAGCCCGGAUAAAAGUGGAGGGGCCGG it was 0.02; in that of CCGCCUAACACUGGCAAUGCCGGUCCCAAGCCCGGAUAAAAGUGGAGGGGGCGG, 0.21.
Regarding CCGCCUAACACUGACAAUGCCGGUCCCAAGCCCGAAUAAAAGUGGAGGGGGCGG, the self-cleavage was 0.12.
Take CCGCCUAACACUGACAAUGCCGGUCCCAAGCCCGCAUAAAAGUGGAGGGGGCGG: the self-cleavage turned out to be 0.05.
In the case of CCGCCUAACACUGACAAUGCCGGUCCCAAGCCCGUAUAAAAGUGGAGGGGGCGG it was 0.09.
In the case of CCGCCUAACACUGACAAUGCCAGUCCCAAGCCCGGAUAAAAGUGGAGGGGGCGG it was 0.08.
Under CCGCCUAACACUGACAAUGCCCGUCCCAAGCCCGGAUAAAAGUGGAGGGGGCGG stands 0.02.
On to CCGCCUAACACUGACAAUGCCUGUCCCAAGCCCGGAUAAAAGUGGAGGGGGCGG, for which the self-cleavage was determined as 0.05.
Under CCGCCUAACACUGACAAUGCCGGUCCCAAGCCCGGAUAAAAGUGGAGGGAGCGG stands 0.09.
Turning to CCGCCUAACACUGACAAUGCCGGUCCCAAGCCCGGAUAAAAGUGGAGGGCGCGG, the self-cleavage came out at 0.08.
Under CCGCCUAACACUGACAAUGCCGGUCCCAAGCCCGGAUAAAAGUGGAGGGUGCGG stands 0.07.
In the case of CCGCCUAACACUGACAAUGCCGGUCCUAAGCCCGGAUAAAAGUGGAGGGGGCGG it was 0.04; in that of CCGCCUAACACUGACAAUGCCGGUCCGAAGCCCGGAUAAAAGUGGAGGGGGCGG, 0.03; in that of CCGCCUAACACUGACAAUGCCGGUCCAAAGCCCGGAUAAAAGUGGAGGGGGCGG, 0.07.
In the case of CCGCCUAACACUGACAAUGCCGGUCCCAAGCCCGGAUAAAACUGGAGGGGGCGG it was 0.05; in that of CCGCCUAACACUGACAAUGCCGGUCCCAAGCCCGGAUAAAAAUGGAGGGGGCGG, 0.05; in that of CCGCCUAACACUGACAAUGCCGGUCCCAAGCCCGGAUAAAAUUGGAGGGGGCGG, 0.03.
For CCGCCUAACACUGACAAUGCGGGUCCCAAGCCCGGAUAAAAGUGGAGGGGGCGG, the self-cleavage was 0.03.
In the case of CCGCCUAACACUGACAAUGCUGGUCCCAAGCCCGGAUAAAAGUGGAGGGGGCGG it was 0.09.
In the case of CCGCCUAACACUGACAAUGCAGGUCCCAAGCCCGGAUAAAAGUGGAGGGGGCGG it was 0.08; in that of CCGCCUAACACUGACAAUGCCGGUCCCAAGCCCGGAUAAAAGUGGAAGGGGCGG, 0.04; in that of CCGCCUAACACUGACAAUGCCGGUCCCAAGCCCGGAUAAAAGUGGACGGGGCGG, 0.03.
In the case of CCGCCUAACACUGACAAUGCCGGUCCCAAGCCCGGAUAAAAGUGGAUGGGGCGG it was 0.05; in that of CCGCCUAACACUGACAAUGCCGGUCCCAAGCUCGGAUAAAAGUGGAGGGGGCGG, 0.03; in that of CCGCCUAACACUGACAAUGCCGGUCCCAAGCACGGAUAAAAGUGGAGGGGGCGG, 0.05.
With CCGCCUAACACUGACAAUGCCGGUCCCAAGCGCGGAUAAAAGUGGAGGGGGCGG, the self-cleavage turned out to be 0.03.
In the case of CCGCCUAACACUGACAAUGCCGGUCCCAAGCCCGGAUAAAAGUGGAGGGGGAGG it was 0.1; in that of CCGCCUAACACUGACAAUGCCGGUCCCAAGCCCGGAUAAAAGUGGAGGGGGGGG, 0.13.
In the case of CCGCCUAACACUGACAAUGCCGGUCCCAAGCCCGGAUAAAAGUGGAGGGGGUGG it was 0.13; in that of CCGCCUAAUACUGGCAAUGCCGGUCCCAAGCCCGGAUAAAAGUGGAGGGGGCGG, 0.08.
For the variant CCGCCUAAGACUGGCAAUGCCGGUCCCAAGCCCGGAUAAAAGUGGAGGGGGCGG, the self-cleavage amounted to 0.16.
On to CCGCCUAAAACUGGCAAUGCCGGUCCCAAGCCCGGAUAAAAGUGGAGGGGGCGG, for which the self-cleavage came to 0.04.
In the case of CCGCCUAACACUGACAAUGCCGGUCCCAAGCCCGGAUAAAAGUGGAGCGGGCGG it was 0.02; in that of CCGCCUAACACUGACAAUGCCGGUCCCAAGCCCGGAUAAAAGUGGAGAGGGCGG, 0.02.
In the case of CCGCCUAACACUGACAAUGCCGGUCCCAAGCCCGGAUAAAAGUGGAGUGGGCGG it was 0.02; in that of CCGCCUAACACUGACAAUGCCGGUCCCAAUCCCGGAUAAAAGUGGAGGGGGCGG, 0.62; in that of CCGCCUAACACUGACAAUGCCGGUCCCAACCCCGGAUAAAAGUGGAGGGGGCGG, 0.03.
In the case of CCGCCUAACACUGACAAUGCCGGUCCCAAACCCGGAUAAAAGUGGAGGGGGCGG it was 0.02; in that of CCGCCUAACACUGACAAUGCCGGUCCCAAGCCCGGAUAAAAGUUGAGGGGGCGG, 0.05.
As to CCGCCUAACACUGACAAUGCCGGUCCCAAGCCCGGAUAAAAGUCGAGGGGGCGG, the self-cleavage worked out at 0.06.
Under CCGCCUAACACUGACAAUGCCGGUCCCAAGCCCGGAUAAAAGUAGAGGGGGCGG stands 0.07; under CCGCCUAACACUGACAAUGCCGGCCCCAAGCCCGGAUAAAAGUGGAGGGGGCGG, 0.04.
In the case of CCGCCUAACACUGACAAUGCCGGACCCAAGCCCGGAUAAAAGUGGAGGGGGCGG it was 0.03; in that of CCGCCUAACACUGACAAUGCCGGGCCCAAGCCCGGAUAAAAGUGGAGGGGGCGG, 0.02.
On to CCGCCUAACACUGACAAUGCCGGUCCCAAGCCCGGAGAAAAGUGGAGGGGGCGG, for which the self-cleavage stood at 0.15.
Under CCGCCUAACACUGACAAUGCCGGUCCCAAGCCCGGAAAAAAGUGGAGGGGGCGG stands 0.07; under CCGCCUAACACUGACAAUGCCGGUCCCAAGCCCGGACAAAAGUGGAGGGGGCGG, 0.12.
Under CCGCCUAACACUGACAAUGCCGGUCCCAAGCCCGGAUAAAAGUGGAGGGGGCUG stands 0.05; under CCGCCUAACACUGACAAUGCCGGUCCCAAGCCCGGAUAAAAGUGGAGGGGGCCG, 0.02.
Under CCGCCUAACACUGACAAUGCCGGUCCCAAGCCCGGAUAAAAGUGGAGGGGGCAG stands 0.06; under CCGCCUAACACUGACAAUGCCGGUCCCAAGCCCGGAUAAAAGUGGAGGCGGCGG, 0.01; under CCGCCUAACACUGACAAUGCCGGUCCCAAGCCCGGAUAAAAGUGGAGGUGGCGG, 0.03.
As for CCGCCUAACACUGACAAUGCCGGUCCCAAGCCCGGAUAAAAGUGGAGGAGGCGG, the self-cleavage was determined as 0.02.
Under CCGCCUAACACUGACAAUGCCGGUCCCAAGCCCCGAUAAAAGUGGAGGGGGCGG stands 0.05.
In the case of CCGCCUAACACUGACAAUGCCGGUCCCAAGCCCAGAUAAAAGUGGAGGGGGCGG it was 0.07.
In the case of CCGCCUAACACUGACAAUGCCGGUCCCAAGCCCUGAUAAAAGUGGAGGGGGCGG it was 0.05; in that of CCGCCUAACACUGACAACGCCGGUCCCAAGCCCGGAUAAAAGUGGAGGGGGCGG, 0.11; in that of CCGCCUAACACUGACAAAGCCGGUCCCAAGCCCGGAUAAAAGUGGAGGGGGCGG, 0.09.
Regarding CCGCCUAACACUGACAAGGCCGGUCCCAAGCCCGGAUAAAAGUGGAGGGGGCGG, the self-cleavage amounted to 0.11.
Consider CCGCCUAACACUGACAAUGCCGGUCCCAAGCCGGGAUAAAAGUGGAGGGGGCGG, for which the self-cleavage was 0.01.
In the case of CCGCCUAACACUGACAAUGCCGGUCCCAAGCCUGGAUAAAAGUGGAGGGGGCGG it was 0.06; in that of CCGCCUAACACUGACAAUGCCGGUCCCAAGCCAGGAUAAAAGUGGAGGGGGCGG, 0.03.
